Published values gathered from unrelated publications.
Each line is one published result; the experiments were not run side by side.
Medium: plasma

| SMILES | test system | setting | AUC(0-t) |
| --- | --- | --- | --- |
| CCc1cc(OC)c2nccc(N3CCc4c(cc(Cn5ccnc5)cc4-c4cn(C)nc4C(F)(F)F)C3=O)c2c1 | male Sprague-Dawley rat | oral, 50 mg/kg | 10.3 µg·h/mL |
| O=C(Nc1cc(F)c(F)c(F)c1)c1ccc(F)c(S(=O)(=O)NCc2cccc(B(O)O)c2)c1 | male Sprague-Dawley rat | oral, 20 mg/kg | 0.0343 µg·h/mL |
| Cc1c(-c2ccccc2)cccc1N1C(=O)c2cc(CN[C@H](C(=O)O)C(C)O)c(OCc3cccc(C#N)c3)cc2C1=O (stereo partly drawn) | Sprague-Dawley rat | oral, 50 mg/kg | 0.0751 µg·h/mL |
| N#Cc1ccc(Nc2nc(N)cc(Oc3c(F)cc(-c4ccc(C#N)cc4)cc3F)n2)cc1 | Sprague-Dawley rat | oral, 5 mg/kg | 0.074 µg·h/mL |
| CCOC(=O)[C@@]12C[C@@H]1[C@@H](n1ccc3c(NC)nc(C#Cc4ccc(Cl)s4)nc31)[C@H](O)[C@@H]2O | male Sprague-Dawley rat | oral, 10 mg/kg | 0.361 µg·h/mL |
| C[C@H](Nc1ncnc2[nH]cnc12)c1cc2cccc(Cl)c2c(=O)n1-c1ccccc1 | male Wistar rat | oral, 25 mg/kg, single dose | 9.34 µg·h/mL |
| COc1ccc2c(Cc3ccccc3F)c3[n+](cc2c1OC)CCc1cc2c(cc1-3)OCO2.[Br-] | rat | intravenous, 5 mg/kg | 0.113 µg·h/mL |
| CCc1cc(C(=O)NC)c2nccc(N3CCc4c(cc(Cn5ccnc5)cc4-c4cn(C)nc4C(F)(F)F)C3=O)c2c1 | male Sprague-Dawley rat | intravenous, 3 mg/kg | 1.27 µg·h/mL |
| CCc1nc(C(N)=O)c(Nc2ccc(N3CCC(N4CCN(C)CC4)CC3)c(OC)c2)nc1NC1CCOCC1 | male Sprague-Dawley rat | oral, 10 mg/kg | 9.29 µg·h/mL |
| COc1nc(-c2cc(C)c(N[C@@H](C)c3cc(F)cc(F)c3)nn2)ccc1-n1cnc(C)c1 | male Sprague-Dawley rat | intravenous, 1 mg/kg, single dose | 6.35 µg·h/mL |
| CNCc1cc(-c2ccccc2F)n(S(=O)(=O)c2cccnc2)c1 | Sprague-Dawley rat | oral, 10 mg/kg | 0.643 µg·h/mL |
| C=CC(=O)N1CC2CC(n3nc(-c4ccc(C(=O)Nc5ccccn5)cc4)c4c(N)ncnc43)CC2C1 (stereo not drawn) | male Wistar rat | oral, 100 mg/kg | 13.2 µg·h/mL |
| COc1ccc2c(Cc3ccccc3F)c3n(c(=O)c2c1OC)CCc1cc2c(cc1-3)OCO2 | rat | oral, 5 mg/kg | 3.47 µg·h/mL |
| Cc1nc(-c2cnc(NC(C)C)n(C)c2=O)ccc1Oc1ccnc(-c2cnn(C)c2)c1 | male Sprague-Dawley rat | intravenous, 1 mg/kg | 21.5 µg·h/mL |
| COc1ccc(C(C)=O)c(O)c1 | male Sprague-Dawley rat | oral, 100 mg/kg | 33.6 µg·h/mL |
